The values that follow come from ChEMBL document CHEMBL2380254, “Optimization of tocotrienols as antiproliferative and antimigratory leads” (Eur J Med Chem, 2013).

Common to all, as to assay type: functional
In assay [1] the test system is UACC-257. Nature of the assay: Growth inhibition of human UACC257 cells assessed as cell growth at 10 uM after 48 hrs by sulforhodamine B assay. Conditions: UACC-257, 48 h, read-out: Activity. An outline of the steps: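 Single-dose NCI-60 test at 10 µM. Cells were grown in RPMI 1640 with 5% FBS and 2 mM L-glutamine, preincubated 24 h, with T0 plates TCA-fixed. Exposure was 48 h at 37 °C, 5% CO2. Cells were fixed with cold TCA (final 10%, 4 °C, 60 min), stained with SRB and read at 515 nm. Percent growth was taken relative to T0 and untreated control; negative values denote cell kill.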

In assay [2] the test system is SF-295. Nature of the assay: Growth inhibition of human SF295 cells after 48 hrs by sulforhodamine B assay. Conditions: SF-295, 48 h. A digest of the protocol:
(§1)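 NCI-60 panel cells grown in RPMI 1640 with 5% FBS and 2 mM L-glutamine, seeded at 5000–40,000 cells/well and preincubated 24 h. Five 10-fold dilutions (0.001–100 µM) from DMSO stocks were added for 48 h at 37 °C. Adherent cells were fixed with cold TCA (10% final) for 60 min at 4 °C, stained with 0.4% SRB, and read at 515 nm. GI50 was set where 100×(T−T0)/(C−T0)=50.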
On the technique in general: The SRB assay estimates cell density from bound dye.

Assay [3] deals with SK-MEL-2. In words: Growth inhibition of human SK-MEL-2 cells after 48 hrs by sulforhodamine B assay. The conditions noted are these: SK-MEL-2, 48 h. An outline of the steps:
as §1

Assay [4] concerns HOP-92. Nature of the assay: Growth inhibition of human HOP92 cells assessed as cell growth at 10 uM after 48 hrs by sulforhodamine B assay. The conditions noted are these: HOP-92, 48 h, read-out: Activity. An outline of the steps:
(§2)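 NCI-60 single-dose screen at 10 µM: cells in RPMI 1640 with 5% FBS, preincubated 24 h, then exposed 48 h at 37 °C. TCA fixation (16% final for suspension cells), SRB staining, absorbance 515 nm. Percent growth relative to time-zero and untreated control plates; negative values indicate cell kill.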

Assay [5] deals with MOLT-4. In words: Growth inhibition of human MOLT4 cells after 48 hrs by sulforhodamine B assay. The conditions noted are these: MOLT-4, 48 h. An outline of the steps: (§3)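 NCI-60 suspension lines in RPMI 1640 with 5% FBS and 2 mM L-glutamine, preincubated 24 h. A five-concentration 10-fold series (0.001–100 µM) was given for 48 h at 37 °C. Settled cells were fixed with 80% TCA (16% final), stained with SRB, and read at 515 nm. GI50 was taken where 100×(T−T0)/(C−T0)=50, with T0 plates fixed at drug addition.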

For assay [6], the system named is SF-539. Nature of the assay: Growth inhibition of human SF539 cells after 48 hrs by sulforhodamine B assay. Conditions: SF-539, 48 h. A digest of the protocol:
as §1

The subject of assay [7] is BT-549. In words: Growth inhibition of human BT549 cells after 48 hrs by sulforhodamine B assay. The conditions noted are these: BT-549, 48 h. An outline of the steps: (§4)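 NCI-60 screen: cells in RPMI 1640 with 5% FBS and 2 mM glutamine, 5000–40,000 cells/well, preincubated 24 h. Five concentrations (10-fold dilutions; 100 to 0.001 µM) applied for 48 h at 37 °C. TCA fixation, SRB stain, absorbance at 515 nm. Time-zero plates included; GI50 where 100×(T−T0)/(C−T0)=50.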

Assay [8] deals with CAKI-1. In words: Growth inhibition of human CAKI-1 cells after 48 hrs by sulforhodamine B assay. Conditions: CAKI-1, 48 h. A digest of the protocol: as §4
The subject of assay [9] is NCI-H522. Nature of the assay: Growth inhibition of human NCI-H522 cells after 48 hrs by sulforhodamine B assay. The conditions noted are these: NCI-H522, 48 h. An outline of the steps: as §1
Assay [10] concerns T47D. Nature of the assay: Growth inhibition of human T47D cells after 48 hrs by sulforhodamine B assay. A digest of the protocol:
(§5)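 NCI-60 five-dose screen. Cells were grown in RPMI 1640 with 5% FBS and 2 mM L-glutamine, plated at 5000–40,000 cells/well and incubated 24 h before dosing, with T0 plates TCA-fixed. DMSO stocks were diluted to doses of […] and exposed 48 h at 37 °C, 5% CO2. Cells were fixed with cold TCA (final 10%, 60 min, 4 °C), stained with 0.4% SRB in 1% acetic acid for 10 min, solubilized in 10 mM trizma base and read at 515 nm. GI50 is where 100×(T−T0)/(C−T0)=50.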

Assay [11] relates to M14. In words: Growth inhibition of human M14 cells assessed as cell growth at 10 uM after 48 hrs by sulforhodamine B assay. The conditions noted are these: M14, 48 h, read-out: Activity. A digest of the protocol: as §2
In assay [12] the test system is NCI-H522. Nature of the assay: Growth inhibition of human NCI-H522 cells assessed as cell growth at 10 uM after 48 hrs by sulforhodamine B assay. Conditions: NCI-H522, 48 h, read-out: Activity. A digest of the protocol:
(§6)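 Single-dose NCI-60 screen: adherent cells in RPMI 1640 with 5% FBS were exposed to 10 µM for 48 h at 37 °C after a 24 h preincubation. They were fixed in situ with cold TCA (10% final), stained with 0.4% SRB in 1% acetic acid, solubilized in 10 mM Tris base, and read at 515 nm. Percent growth was taken relative to time-zero and control plates.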

For assay [13], the system named is Malme-3M. Nature of the assay: Growth inhibition of human MALME-3M cells after 48 hrs by sulforhodamine B assay. A digest of the protocol: as §1
Assay [14] concerns NCI-H226. In words: Growth inhibition of human NCI-H226 cells assessed as cell growth at 10 uM after 48 hrs by sulforhodamine B assay. The conditions noted are these: NCI-H226, 48 h, read-out: Activity. An outline of the steps: as §6
The nature of assay [15]: Growth inhibition of human NCI-ADR-RES cells assessed as cell growth at 10 uM after 48 hrs by sulforhodamine B assay. The conditions noted are these: read-out: Activity. An outline of the steps: as §6
Assay [16] has as its system NCI-H23. In words: Growth inhibition of human NCI-H23 cells assessed as cell growth at 10 uM after 48 hrs by sulforhodamine B assay. Conditions: NCI-H23, 48 h, read-out: Activity. An outline of the steps: as §6
The subject of assay [17] is UO-31. Nature of the assay: Growth inhibition of human UO31 cells after 48 hrs by sulforhodamine B assay. Conditions: UO-31, 48 h. An outline of the steps: as §5
Assay [18] has as its system RPMI-8226. Nature of the assay: Growth inhibition of human RPMI8226 cells after 48 hrs by sulforhodamine B assay. The conditions noted are these: RPMI-8226, 48 h. An outline of the steps:
as §3

In assay [19] the test system is SR. Nature of the assay: Growth inhibition of human SR cells assessed as cell growth at 10 uM after 48 hrs by sulforhodamine B assay. The conditions noted are these: read-out: Activity. A digest of the protocol: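 Suspension line in RPMI 1640 with 5% FBS, single 10 µM dose for 48 h. Settled cells were fixed with TCA (final 16%), then SRB-stained and read at 515 nm. Percent growth was taken versus T0 and control; negative values denote cytotoxicity.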

In assay [20] the test system is TK-10. Nature of the assay: Growth inhibition of human TK10 cells after 48 hrs by sulforhodamine B assay. Conditions: TK-10, 48 h. An outline of the steps:
as §5

Assay [21] concerns HCT-116. Nature of the assay: Growth inhibition of human HCT116 cells assessed as cell growth at 10 uM after 48 hrs by sulforhodamine B assay. The conditions noted are these: HCT-116, 48 h, read-out: Activity. A digest of the protocol:
as §2

Assay [22] has as its system RPMI-8226. Nature of the assay: Growth inhibition of human RPMI8226 cells assessed as cell growth at 10 uM after 48 hrs by sulforhodamine B assay. Conditions: RPMI-8226, 48 h, read-out: Activity. An outline of the steps: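 Single 10 µM dose applied to suspension cells in RPMI 1640 with 5% FBS and 2 mM L-glutamine for 48 h at 37 °C. Settled cells were fixed with 80% TCA (16% final), stained with SRB, and read at 515 nm. Percent growth was calculated against time-zero and untreated control optical densities.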

The term GI50 denotes the concentration that inhibits growth by half. Low readings indicate more potent growth inhibition, high ones less potent growth inhibition. As for `CC(C)=CCC/C(C)=C/CC/C(C)=C/CC[C@]1(C)CCc2c3c(cc(C)c2O1)OCN(CCc1ccc(O)cc1)C3`, the growth at 10 µM is 105% in assay [1]; 69.1% in assay [4]; 9.79% in [11]; -50.5% in [12]; 88.7% in [14]; 37.5% in assay [15]. The growth at 10 µM in assay [16] was 27.2%; in assay [19], 1.96%; in assay [21] it was -58.2%. Moreover, the GI50 is 6.22 µM in assay [2]; 7.02 µM in [3]; 2.42 µM in assay [5]; 6.41 µM in assay [6]; 7.06 µM in assay [7]; 5.31 µM in [8]. Besides, the GI50 in assay [9] was 5.32 µM; in assay [10], 6.06 µM; in [13], 7.06 µM; in assay [17], 4.42 µM; in assay [18], 4.03 µM; in assay [20] it was 5.56 µM.
On to `COc1ccc(CCN2COc3cc(C)c4c(c3C2)CC[C@@](C)(CC/C=C(\C)CC/C=C(\C)CCC=C(C)C)O4)cc1OC`, for which the growth at 10 µM in assay [1] was 71.8%; in assay [4] it was 32.7%; in assay [11], -19.5%; in assay [12] it was -45.8%; in assay [14] it was 112%; in assay [15] it was 49.1%. Further, the growth at 10 µM in assay [16] is 50.7%; in [22], -32.6%; in assay [19] it was 4.1%; in assay [21], -84%. The GI50 in assay [2] was determined as 2.01 µM; in [3], 2.63 µM; in assay [5] it was 2.32 µM; in assay [6], 1.96 µM; in assay [7], 1.97 µM; in [8], 3.95 µM. The GI50 worked out at 2.08 µM in [9]; 1.94 µM in assay [10]; 2.03 µM in assay [13]; 1.63 µM in [17]; 3.07 µM in assay [18]; 3.08 µM in assay [20].
Consider `CC(C)=CCC/C(C)=C/CC/C(C)=C/CC[C@]1(C)CCc2c3c(c(C)c(C)c2O1)OCN(CCCCCO)C3`, for which the growth at 10 µM is 110% in assay [1]; 63.4% in assay [4]; 107% in assay [11]; 84.8% in [12]; 102% in [14]; 82.5% in assay [15]. The growth at 10 µM in assay [16] is 94.5%; in [22], 1.02%; in assay [19], -44.4%; in assay [21] it was 36.1%. Moreover, the GI50 in assay [2] was determined as 6.12 µM; in [3], 7.47 µM; in assay [5] it was 5.87 µM; in assay [6], 6.26 µM; in assay [7], 7.34 µM; in assay [8] it was 5.33 µM. Also, the GI50 in assay [9] is 7.08 µM; in assay [10] it was 6.17 µM; in assay [13], 6.9 µM; in assay [17] it was 4.64 µM; in assay [18], 9.91 µM; in [20], 5.98 µM.
As for `CC(C)=CCC/C(C)=C/CC/C(C)=C/CC[C@]1(C)CCc2c3c(cc(C)c2O1)OCN(CCCO)C3`, the growth at 10 µM is 64.2% in assay [1]; 63.1% in [4]; 15.1% in assay [11]; -72.9% in [12]; 98.7% in assay [14]; -26.4% in assay [15]. For the same molecule, the growth at 10 µM in assay [16] was 51.9%; in assay [22], 2.29%; in assay [19], -32.1%; in assay [21] it was -85.4%. In addition, the GI50 in assay [2] was 1.76 µM; in [3], 2.27 µM; in [5] it was 1.92 µM; in assay [6] it was 1.93 µM; in [7] it was 2 µM; in assay [8], 2.33 µM. Further, the 50% growth inhibitory concentration (GI50) came to 1.79 µM in assay [9]; 2.01 µM in assay [10]; 2.1 µM in assay [13]; 1.47 µM in [17]; 2.16 µM in assay [18]; 2.06 µM in assay [20].
